Compound activity as filed in PubChem.
This is one part of a sample in which hits are shown more often than they occur.
A1 inh – inhibitors of the anti-apoptotic protein A1, read as caspase activation. caspase activation, % (concentration not given with the values). 0.066% of 330,000 active. MEF A1-2A-BIM cells, Caspase-Glo 3/7 luminescence, 3 h; percent of clofoctol response, vehicle zero;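 active = over half of replicate activation scores above 10%, or exactly half above 10 with the replicate mean above 10; inconclusive = replicate mean below 10 yet half the replicates above 10; inactive = over half of replicates below 10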
CHOP inhibitor – inhibitors of CHOP induction in ER stress response | 3.8% of 220,000 active | inhibition, % at 10 µM | CHO-K1 CHOP-promoter luciferase, tunicamycin-induced, 15-18 h;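 active = compounds that reduced the stress-induced luciferase reporter signal by more than about 70% of percent inhibition, limit read from the data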;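 also: 0% = tunicamycin plus vehicle and 100% = wells without tunicamycin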
CHOP UPR activ – activators of apoptotic arm of unfolded protein response (CHOP); CHO-CHOP luciferase reporter, UPR activation, luminescence; percent of tunicamycin response over DMSO baseline; activation, % at 10 µM; 0.34% of 330,000 active;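 active = at 10 µM dose, activation of 40% or more, normalized to positive control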;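 also: 100% = tunicamycin at 10 µg/mL and 0% = DMSO alone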
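Dosing – one dose, 10 µM in 0.5% DMSO · System – CHO-CHOP cells, stable luciferase reporter of PERK-eIF2a-CHOP signalling · Input – 500 cells/well · Control set – tunicamycin 10 µg/mL final as positive, DMSO-only wells as negative · Timing – 6 h compound treatment, 37 °C · Measure – % activation vs tunicamycin · Technique – luminescence read with Steady-Glo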
XBP1 UPR activ – adaptive UPR (XBP1) activation; activation, % at 20 µM; 0.33% of 330,000 active; CHO-XBP1 luciferase reporter, IRE1-XBP1 UPR activation, luminescence; percent of tunicamycin response, DMSO as zero; AID 463104;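 active = versus positive control, 20 µM dose yields 30% or more activation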;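 also: 100% = tunicamycin at 10 µg/mL and 0% = DMSO only wells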
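Material: CHO-XBP1 cells stably carrying IRE1-XBP1-driven luciferase reporter | Medium: F12 with 10% serum | Compound dosing: 20 µM single concentration, DMSO 1% | Incubation: Overnight seeding at 37 °C, 6 h compound treatment at 37 °C | Detection: Steady-Glo luminescence read | Read-out basis: % activation of reporter signal versus tunicamycin and DMSO controls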
* marks the source's active call; other numbers are inactive results; ? = inconclusive; · = no result shown.

SMILES | A1 inh | CHOP inhibitor | CHOP UPR activ | XBP1 UPR activ
ON1C2CCCCC2N(O)C1c1ccccc1 (stereo not drawn) | 0 | 89* | -1 | -5
O=C1NC(=O)N(c2cccc(Cl)c2)C(=O)/C1=C\c1ccc(Sc2nc3ccccc3[nH]2)o1 | 0 | 4 | 3 | -6
CCOC(=O)C1=C(N)Oc2cc(C)oc(=O)c2C12C(=O)N1c3c(cccc32)C(C)CC1(C)C (stereo not drawn) | 1 | 83* | -1 | -2
COc1ccccc1/C=C1\C(=O)NC(=S)N(c2ccccc2)C1=O | -1 | · | 1 | -6
CNC(=O)OCC[N+](C)(C)C | · | 69 | · | ·
CN1CCC(OC(=O)C2c3ccccc3Oc3ccccc32)CC1 | 0 | 7 | -1 | -2
NC(=S)c1cn(C2OC(CO)C(O)C2O)c2ncnc(N)c12 (stereo not drawn) | 4 | 105* | · | ·
CCC(C)C1N=C(c2ccccc2)c2cc(Cl)ccc2N(CC(=O)NCc2ccco2)C1=O (stereo not drawn) | 0 | 88* | -1 | 2
CCC(C)N1C(=O)NC(=O)C2(Cc3c(ccc4ccccc34)N(C)C2)C1=O (stereo not drawn) | 1 | 76* | 1 | -1
O=c1c2ccccc2nc(-c2cccs2)n1-c1ccccc1 | 1 | 51 | -3 | -1
Cc1ccc(/C=C2/C(=O)NC(=O)N(CCc3ccc(F)cc3)C2=O)o1 | 1 | 83* | 1 | -2
COC(=O)C1=C(c2ccc(F)cc2OCc2ccccc2)C[C@@H]2CC[C@H]1N2C(=O)NCCN1CCOCC1 | 1 | · | 1 | 1
CC(C)C(=O)c1cn(Cc2ccccc2C#N)c2ccccc12 | 0 | 77* | -3 | -7
O=P(Nc1cccc(F)c1)(Oc1ccccc1F)Oc1ccccc1F | -3 | 76* | 4 | -2
Cc1cccc(NP(=O)(Oc2ccccc2F)Oc2ccccc2F)c1 | 0 | 78* | · | ·
CN(C)c1ccc(NC(=O)CN2C(=O)CN=C(c3ccccc3)c3cc(Cl)ccc32)cc1 | 0 | 53 | -4 | -4
CCCN(CCC)CCc1c[nH]c2ccc(C(N)=O)cc12 | · | -8 | · | ·
CCOC(=O)C1=C(N)OC2=C(C(=O)CCC2)C12C(=O)N1c3c(ccc(C)c32)C(C)=CC1(C)C (stereo not drawn) | 1 | 26 | 1 | 0
NC(=O)COc1c(F)cc(SCCNS(=O)(=O)c2ccccc2)cc1F | · | -11 | · | ·
CCOC(=O)C1=C(N)Oc2cc(C)oc(=O)c2C12C(=O)N1c3c(cccc32)C(C)=CC1(C)C (stereo not drawn) | 0 | 14 | -1 | 1
CCOC(=O)c1c(NC(NC(=O)CF)C(Cl)(Cl)Cl)sc2c1CCCC2 (stereo not drawn) | 0 | 74* | -1 | -4
O=C(O)C1C2CCC(O2)C1C(=O)Nc1cccc(Br)c1 (stereo not drawn) | 0 | · | 0 | 4
COc1cc2c(cc1OC)[C@@H]1C(=O)c3ccc4c(c3O[C@@H]1CO2)C[C@H](C(C)C)O4 | -1 | 78* | 8 | -4
CCOC(=O)c1c(-n2c(C)cc(/C=C3/C(=O)NC(=O)N(CC)C3=O)c2C)sc2c1CCCC2 | 0 | · | 1 | -1
CCCCn1c(N)c(C(=O)OCCOC)c2nc3ccccc3nc21 | 1 | -9 | 0 | 1
SMILES | A1 inh | CHOP inhibitor | CHOP UPR activ | XBP1 UPR activ
C[C@@H]1C[C@H]2OC(=O)C3(CO3)[C@H]2[C@H](O)[C@]2(C)C(=O)C3OC3[C@@H]12 (stereo partly drawn) | 1 | 106* | 37 | -4
CCOC(=O)C1=C(N)Oc2cc(C)oc(=O)c2C12C(=O)N1c3c(cc(OC)cc32)C(C)=CC1(C)C (stereo not drawn) | 0 | 76* | 0 | 0
C#CC(CC)(CC)NC(=O)Nc1ccc(OCC)cc1 | -1 | -7 | 0 | 1
CCn1c(O)c(C=Nc2ccc(N3CCOCC3)cc2)c(=O)n(CC)c1=S | 0 | 8 | 1 | 1
O=c1[nH]c(=O)n(-c2ccccc2)c(O)c1/C=C/C=Nc1ccccc1 | 0 | -1 | 0 | -2
CC(C)[C@H]1C(=O)O[C@H](C(C)C)C(=O)N(C)[C@@H](C(C)C)C(=O)O[C@H](C(C)C)C(=O)N(C)[C@@H](C(C)C)C(=O)O[C@H](C(C)C)C(=O)N1C | 0 | 93* | 23 | 5
CN(C)c1ccc(/C=C2/C(=O)NC(=O)N(Cc3ccco3)C2=O)cc1 | 0 | -15 | 0 | -1
Cc1ccc(S(=O)(=O)NCCC(=O)Nc2ccc(Cl)cc2C(=O)c2ccccc2)cc1 | 0 | 94* | 1 | -3
CCn1c(O)c(N=Nc2ccc(S(=O)(=O)N3CCOCC3)cc2)c(=O)n(CC)c1=S | 0 | 73* | 29 | -7
